Source: ChEMBL document CHEMBL1671756, “In vitro and in vivo antifungal susceptibilities of the Mucoralean fungus Cunninghamella” (2010)
≈ marks a conversion by molar mass, not a printed value. Calls of active or inactive are those of the source. The calls are words filed in the database; no cut-off is given here.

Key:
[1] = tested on: Cunninghamella bertholletiae; assay: Antifungal activity against Cunninghamella bertholletiae UTHSC 05-2275 infected in neutropenic OF1 mouse assessed as increase in mouse survival rate at 80 mg/kg, po qd administered 1 day after infection for 7 days relative to untreated control; assay type: functional, organism-based; set-up: dose 80 mg/kg
In short: (§1)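 Male OF1 mice, about 30 g, made neutropenic with cyclophosphamide 200 mg/kg i.p. plus 5-fluorouracil 150 mg/kg i.v. 1 day before challenge. Infected i.v. via the lateral tail vein with 1 × 10⁴ CFU of hemacytometer-counted sporangiospores in 0.2 ml saline. Ceftazidime 5 mg/day s.c. on days 1–7. Oral treatment started 24 h after challenge; 10 mice per group; checked daily for 20 days; Kaplan-Meier mean survival time, log-rank test.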

[2] = tested on: Cunninghamella bertholletiae; assay: Antifungal activity against Cunninghamella bertholletiae UTHSC 05-2275 infected in neutropenic OF1 mouse assessed as decreased fungal load in lung at 80 mg/kg, po qd administered 1 day post infection measured after 4 to 5 days relative to untreated control; assay type: functional, organism-based; set-up: dose 80 mg/kg
In short: (§2)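 Neutropenic male OF1 mice (cyclophosphamide 200 mg/kg i.p. plus 5-fluorouracil 150 mg/kg i.v., day −1) were given 1 × 10⁴ CFU sporangiospores i.v. in 0.2 ml saline. Treatment from 24 h: 0.8 mg/kg i.v. or oral doses once daily; 10 mice per group. Killed at day 5 (day 4 if moribund). About half of brain, lungs and kidneys homogenized in saline; 10-fold dilutions plated on PDA for 24 h at 35°C; log₁₀ CFU/g tissue.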

[3] = tested on: Cunninghamella bertholletiae; assay: Antifungal activity against Cunninghamella bertholletiae FMR-9598 infected in neutropenic OF1 mouse assessed as decreased fungal load in lung at 60 mg/kg, po qd administered 1 day post infection measured after 4 to 5 days relative to untreated control; assay type: functional, organism-based; set-up: dose 60 mg/kg; in short: as §2
[4] = tested on: Cunninghamella bertholletiae; assay: Antifungal activity against Cunninghamella bertholletiae UTHSC 06-1945 after 24 hrs by broth microdilution method; assay type: functional; conditions: UTHSC 06-1945, 24 h
In short: (§3)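 CLSI broth microdilution for filamentous fungi. Isolates were stored at −80°C and subcultured on potato dextrose agar at 35°C. MICs were read after 24 h. […] The QC strain was Paecilomyces variotii ATCC 36257.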

[5] = tested on: Cunninghamella bertholletiae; assay: Antifungal activity against Cunninghamella bertholletiae FMR-9598 infected in neutropenic OF1 mouse assessed as decreased fungal load in kidney at 0.8 mg/kg, iv qd administered 1 day post infection measured after 4 to 5 days relative to untreated control; assay type: functional, organism-based; set-up: dose 0.8 mg/kg; in short: as §2
[6] = tested on: Cunninghamella bertholletiae; assay: Antifungal activity against Cunninghamella bertholletiae UTHSC 05-2275 infected in neutropenic OF1 mouse assessed as decreased fungal load in lung at 60 mg/kg, po qd administered 1 day post infection measured after 4 to 5 days relative to untreated control; assay type: functional, organism-based; set-up: dose 60 mg/kg; in short: as §2
[7] = tested on: Cunninghamella bertholletiae; assay: Antifungal activity against Cunninghamella bertholletiae UTHSC 03-2241 after 24 hrs by broth microdilution method; assay type: functional; conditions: UTHSC 03-2241, 24 h; in short: as §3
[8] = tested on: Cunninghamella bertholletiae; assay: Antifungal activity against Cunninghamella bertholletiae UTHSC 04-2581 after 24 hrs by broth microdilution method; assay type: functional; conditions: UTHSC 04-2581, 24 h; in short: as §3
[9] = tested on: Cunninghamella bertholletiae; assay: Antifungal activity against Cunninghamella bertholletiae FMR-9598 after 24 hrs by broth microdilution method; assay type: functional; conditions: FMR-9598, 24 h; in short: as §3
[10] = Antifungal activity against Cunninghamella echinulata FMR 10974 after 24 hrs by broth microdilution method; assay type: functional; in short: as §3
[11] = tested on: Cunninghamella bertholletiae; assay: Antifungal activity against Cunninghamella bertholletiae UTHSC 05-2275 infected in neutropenic OF1 mouse assessed as decreased fungal load in kidney at 60 mg/kg, po qd administered 1 day post infection measured after 4 to 5 days relative to untreated control; assay type: functional, organism-based; set-up: dose 60 mg/kg; in short: as §2
[12] = tested on: Cunninghamella bertholletiae; assay: Antifungal activity against Cunninghamella bertholletiae UTHSC 04-2581 infected in neutropenic OF1 mouse assessed as decreased fungal load in kidney at 60 mg/kg, po qd administered 1 day post infection measured after 4 to 5 days relative to untreated control; assay type: functional, organism-based; set-up: dose 60 mg/kg; in short: as §2
[13] = tested on: Cunninghamella bertholletiae; assay: Antifungal activity against Cunninghamella bertholletiae UTHSC 06-1945 infected in neutropenic OF1 mouse assessed as decreased fungal load in lung at 60 mg/kg, po qd administered 1 day post infection measured after 4 to 5 days relative to untreated control; assay type: functional, organism-based; set-up: dose 60 mg/kg; in short: as §2
[14] = Antifungal activity against Cunninghamella echinulata UTHSC 03-3725 after 24 hrs by broth microdilution method; assay type: functional; in short: as §3
[15] = tested on: Cunninghamella bertholletiae; assay: Antifungal activity against Cunninghamella bertholletiae UTHSC 03-2241 infected in neutropenic OF1 mouse assessed as decreased fungal load in lung at 60 mg/kg, po qd administered 1 day post infection measured after 4 to 5 days relative to untreated control; assay type: functional, organism-based; set-up: dose 60 mg/kg; in short: as §2
[16] = tested on: Cunninghamella bertholletiae; assay: Antifungal activity against Cunninghamella bertholletiae UTHSC 03-2241 infected in neutropenic OF1 mouse assessed as decreased fungal load in lung at 0.8 mg/kg, iv qd administered 1 day post infection measured after 4 to 5 days relative to untreated control; assay type: functional, organism-based; set-up: dose 0.8 mg/kg; in short: as §2
[17] = tested on: Cunninghamella bertholletiae; assay: Antifungal activity against Cunninghamella bertholletiae UTHSC 03-2241 infected in neutropenic OF1 mouse assessed as decreased fungal load in kidney at 60 mg/kg, po qd administered 1 day post infection measured after 4 to 5 days relative to untreated control; assay type: functional, organism-based; set-up: dose 60 mg/kg; in short: as §2
[18] = tested on: Cunninghamella bertholletiae; assay: Antifungal activity against Cunninghamella bertholletiae FMR-9598 infected in neutropenic OF1 mouse assessed as decreased fungal load in kidney at 60 mg/kg, po qd administered 1 day post infection measured after 4 to 5 days relative to untreated control; assay type: functional, organism-based; set-up: dose 60 mg/kg; in short: as §2
[19] = tested on: Cunninghamella bertholletiae; assay: Antifungal activity against Cunninghamella bertholletiae UTHSC 05-2275 infected in neutropenic OF1 mouse assessed as decreased fungal load in kidney at 80 mg/kg, po qd administered 1 day post infection measured after 4 to 5 days relative to untreated control; assay type: functional, organism-based; set-up: dose 80 mg/kg; in short: as §2
[20] = Antifungal activity against Cunninghamella echinulata FMR 10973 after 24 hrs by broth microdilution method; assay type: functional; in short: as §3
[21] = Antifungal activity against Cunninghamella echinulata UTHSC 01-2298 after 24 hrs by broth microdilution method; assay type: functional; in short: as §3
[22] = tested on: Cunninghamella bertholletiae; assay: Antifungal activity against Cunninghamella bertholletiae UTHSC 04-2581 infected in neutropenic OF1 mouse assessed as decreased fungal load in lung at 60 mg/kg, po qd administered 1 day post infection measured after 4 to 5 days relative to untreated control; assay type: functional, organism-based; set-up: dose 60 mg/kg; in short: as §2
[23] = tested on: Cunninghamella bertholletiae; assay: Antifungal activity against Cunninghamella bertholletiae UTHSC 06-1945 infected in neutropenic OF1 mouse assessed as decreased fungal load in kidney at 60 mg/kg, po qd administered 1 day post infection measured after 4 to 5 days relative to untreated control; assay type: functional, organism-based; set-up: dose 60 mg/kg; in short: as §2
[24] = tested on: Cunninghamella bertholletiae; assay: Antifungal activity against Cunninghamella bertholletiae UTHSC 05-2275 after 24 hrs by broth microdilution method; assay type: functional; conditions: UTHSC 05-2275, 24 h; in short: as §3
[25] = tested on: Cunninghamella bertholletiae; assay: Antifungal activity against Cunninghamella bertholletiae FMR 9598 infected in neutropenic OF1 mouse assessed as increase in mouse survival rate at 60 mg/kg, po qd administered 1 day after infection for 7 days relative to untreated control; assay type: functional, organism-based; set-up: dose 60 mg/kg; in short: as §1

Row | Compound | Activity [1] | Activity [2] | Activity [3] | MIC [4] | Activity [5] | Activity [6] | MIC [7] | MIC [8] | MIC [9] | MIC [10] | Activity [11] | Activity [12] | Activity [13] | MIC [14] | Activity [15] | Activity [16] | Activity [17] | Activity [18] | Activity [19] | MIC [20] | other results
1 | C[C@@H]1[C@H](O)[C@@H](C)/C=C/C=C/C=C/C=C/C=C/C=C/C=C/[C@H](O[C@@H]2O[C@H](C)[C@@H](O)[C@H](N)[C@@H]2O)C[C@@H]2O[C@](O)(C[C@@H](O)C[C@@H](O)[C@H](O)CC[C@@H](O)C[C@@H](O)CC(=O)O[C@H]1C)C[C@H](O)[C@H]2C(=O)O [AMPHOTERICIN B] | Active | Active | Active | 4 µg/mL (≈ 4.33 µM) | Active | Active | 4 µg/mL (≈ 4.33 µM) | 4 µg/mL (≈ 4.33 µM) | 2 µg/mL (≈ 2.16 µM) | 8 µg/mL (≈ 8.66 µM) | Active | Active | Active | 8 µg/mL (≈ 8.66 µM) | Active | Active | Active | Active | Active | 4 µg/mL (≈ 4.33 µM) | MIC [21]: 16 µg/mL (≈ 17.3 µM); Activity [22]: Active; Activity [23]: Active; MIC [24]: 2 µg/mL (≈ 2.16 µM)
2 | CC[C@@H]([C@H](C)O)n1ncn(-c2ccc(N3CCN(c4ccc(OC[C@@H]5CO[C@@](Cn6cncn6)(c6ccc(F)cc6F)C5)cc4)CC3)cc2)c1=O [POSACONAZOLE] | Active | Active | Active | 0.5 µg/mL (≈ 0.713 µM) | Active | Active | 0.5 µg/mL (≈ 0.713 µM) | 0.5 µg/mL (≈ 0.713 µM) | 0.5 µg/mL (≈ 0.713 µM) | > 16 µg/mL | Active | Active | Active | 1 µg/mL (≈ 1.43 µM) | Active | Active | Active | Active | Active | > 16 µg/mL | Activity [25]: Active; MIC [21]: 16 µg/mL (≈ 22.8 µM); Activity [22]: Active; Activity [23]: Active; MIC [24]: 0.5 µg/mL (≈ 0.713 µM)
